Assay results: ChEMBL document CHEMBL3232883, “Triaryl-substituted Schiff bases are high-affinity subtype-selective ligands for the estrogen receptor” (J Med Chem, 2014)
One block for each compound: values may come before it. Active and inactive are the calls of the source. No cut-off for these calls is given here.

What was measured:
HepG2 = test: Agonist activity at ERalpha (unknown origin) harboring N-terminal AF1 domain deleted mutant expressed in human HepG2 cells assessed as transcriptional activation after 24 hrs by ERE-luciferase reporter gene assay; format: cell-based
Estrogen receptor = target: T1, Estrogen receptor (Homo sapiens, UniProt P03372); test: Agonist activity at ERalpha (unknown origin) expressed in human HepG2 cells assessed as transcriptional activation after 24 hrs by ERE-luciferase reporter gene assay; format: cell-based
T1 sequence (P03372 whole entry): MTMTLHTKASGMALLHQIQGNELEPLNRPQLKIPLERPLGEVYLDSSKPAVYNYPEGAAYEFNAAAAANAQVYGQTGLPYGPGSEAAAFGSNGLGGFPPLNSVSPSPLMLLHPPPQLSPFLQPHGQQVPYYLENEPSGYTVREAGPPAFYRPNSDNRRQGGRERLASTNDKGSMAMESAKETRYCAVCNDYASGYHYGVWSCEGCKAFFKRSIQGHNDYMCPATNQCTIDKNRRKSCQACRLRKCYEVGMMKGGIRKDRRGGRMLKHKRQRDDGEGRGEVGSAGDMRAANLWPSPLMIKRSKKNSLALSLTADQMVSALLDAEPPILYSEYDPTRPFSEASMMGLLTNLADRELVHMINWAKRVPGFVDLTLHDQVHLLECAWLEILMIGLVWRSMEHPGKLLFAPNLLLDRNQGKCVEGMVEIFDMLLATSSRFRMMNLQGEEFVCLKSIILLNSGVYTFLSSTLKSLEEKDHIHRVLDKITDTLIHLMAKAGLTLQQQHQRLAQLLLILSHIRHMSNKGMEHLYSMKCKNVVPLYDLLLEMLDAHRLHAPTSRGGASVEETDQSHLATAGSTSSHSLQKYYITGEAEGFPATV
How it was run: (§1)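 HepG2 cells were grown in DMEM with 10% FBS and transfected with a 3×ERE-luciferase reporter plus an ERα or ERβ expression vector. The next day cells were moved to phenol red-free medium with 10% charcoal-dextran-stripped FBS, plated at 20 000 cells/well and left overnight. Ligand was then added as a 12-point dose curve from 10 μM to 100 pM. Luciferase was read after 24 h, normalized to DMSO as 0% and the top of the E2 curve as 100%.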

[1] = target: T2, Estrogen receptor (Homo sapiens) (UniProt P03372); test: Displacement of [3H]-estradiol from human full-length ERalpha after 18 to 24 hrs by competitive radiometric binding assay relative to estradiol
T2 sequence (whole entry): T1 sequence (P03372 whole entry)

[2] = target: T2, Estrogen receptor (Homo sapiens); test: Agonist activity at ERalpha (unknown origin) expressed in human HepG2 cells assessed as transcriptional activation after 24 hrs by ERE-luciferase reporter gene assay relative to 17beta-estradiol; format: cell-based
How it was run: (§2)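 HepG2 cells were cotransfected with a 3×ERE-luciferase reporter (10 μg) plus an ERα or ERβ expression vector (1.6 μg) per 10 cm dish. The next day they were replated at 20 000 cells/well in phenol red-free medium with 10% charcoal-dextran-stripped FBS and held overnight. Cells were then dosed over a 12-point range of 10 μM to 100 pM. Luciferase was read after 24 h, with DMSO set as 0% and the top of the E2 curve as 100%.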

[3] = target: T2, Estrogen receptor (Homo sapiens); test: Antagonist activity at ERalpha (unknown origin) expressed in human HepG2 cells assessed as inhibition of transcriptional activation after 24 hrs by ERE-luciferase reporter gene assay relative to 17beta-estradiol; format: cell-based
How it was run: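 Antagonist mode used HepG2 cells cotransfected with a 3×ERE-luciferase reporter plus an ERα expression vector and steroid-deprived in phenol red-free medium with 10% charcoal-dextran-stripped FBS. Cells received 10 nM estradiol together with increasing compound concentrations across a 10 μM to 100 pM dose curve. Luciferase was measured after 24 h and normalized to DMSO (0%) and the top of the E2 curve (100%).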

Estrogen receptor beta [4] = target: T3, Estrogen receptor beta (Homo sapiens, UniProt Q92731); test: Displacement of [3H]-estradiol from human full-length ERbeta after 18 to 24 hrs by competitive radiometric binding assay relative to estradiol
T3 sequence (Q92731 whole entry): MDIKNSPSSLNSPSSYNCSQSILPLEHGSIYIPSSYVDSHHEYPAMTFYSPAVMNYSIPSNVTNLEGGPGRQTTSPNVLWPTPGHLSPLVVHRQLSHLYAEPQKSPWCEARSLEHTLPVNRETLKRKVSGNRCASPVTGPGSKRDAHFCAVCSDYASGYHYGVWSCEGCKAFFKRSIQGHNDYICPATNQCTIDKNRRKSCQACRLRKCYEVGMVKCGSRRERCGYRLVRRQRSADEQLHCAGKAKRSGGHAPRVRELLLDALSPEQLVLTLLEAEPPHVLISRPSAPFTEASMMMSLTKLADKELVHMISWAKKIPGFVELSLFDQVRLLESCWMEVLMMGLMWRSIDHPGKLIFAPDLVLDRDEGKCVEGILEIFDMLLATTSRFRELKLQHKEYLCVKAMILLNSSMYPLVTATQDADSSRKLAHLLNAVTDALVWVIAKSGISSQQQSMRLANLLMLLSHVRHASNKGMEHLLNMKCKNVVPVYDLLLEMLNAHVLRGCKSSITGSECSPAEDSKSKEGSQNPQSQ

Estrogen receptor beta [5] = target: T3, Estrogen receptor beta; test: Antagonist activity at ERbeta (unknown origin) expressed in human HepG2 cells assessed as inhibition of 17beta-estradiol-induced transcriptional activation after 24 hrs by ERE-luciferase reporter gene assay; format: cell-based
How it was run: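 ERβ-transfected, steroid-deprived HepG2 cells carrying a 3×ERE-luciferase reporter were co-treated with 10 nM estradiol and test ligand over a range of 10 μM to 100 pM. Luciferase was read after 24 h, with each plate normalized to DMSO (0%) and the maximal E2 response (100%). IC50 and % efficacy were derived from the dose curves.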

Homo sapiens = organism: Homo sapiens; test: Selectivity ratio of RBA for human full length ERbeta to RBA for human full-length ERalpha
Estrogen receptor beta [6] = target: T3, Estrogen receptor beta; test: Agonist activity at ERbeta (unknown origin) expressed in human HepG2 cells assessed as transcriptional activation after 24 hrs by ERE-luciferase reporter gene assay relative to 17beta-estradiol; format: cell-based; how it was run: as §2
Estrogen receptor beta [7] = target: T3, Estrogen receptor beta; test: Agonist activity at ERbeta (unknown origin) expressed in human HepG2 cells assessed as transcriptional activation after 24 hrs by ERE-luciferase reporter gene assay; format: cell-based; how it was run: as §1

Structure (SMILES): Oc1ccc(/C(=N\c2cccc(Cl)c2)c2ccc(O)cc2O)cc1
Activity (HepG2): inactive | EC50 (Estrogen receptor): 15 nM | RBA [1]: 37.6% | Efficacy [2]: 117% | Efficacy [3]: 118% | RBA (Estrogen receptor beta [4]): 61.6% | IC50 (Estrogen receptor beta [5]): 67 nM | Selectivity ratio (Homo sapiens): 1.6 | Efficacy (Estrogen receptor beta [6]): 15%

Structure (SMILES): C/C(=N\c1ccc(O)cc1)c1ccc(O)cc1
RBA [1]: < 3% | RBA (Estrogen receptor beta [4]): < 3%

Structure (SMILES): Oc1ccc(/N=C(\c2ccc(O)cc2)c2ccc(O)cc2O)cc1
Activity (HepG2): inactive | EC50 (Estrogen receptor): 7 nM | RBA [1]: 2.25% | Efficacy [2]: 97% | Efficacy [3]: 108% | RBA (Estrogen receptor beta [4]): 1.23% | IC50 (Estrogen receptor beta [5]): 417 nM | Selectivity ratio (Homo sapiens): 0.5 | Efficacy (Estrogen receptor beta [6]): 51%

Structure (SMILES): Oc1ccc(N=C(c2ccc(O)cc2)c2ccc(O)cc2)cc1
Activity (HepG2): inactive | EC50 (Estrogen receptor beta [7]): 332 nM | EC50 (Estrogen receptor): 14 nM | RBA [1]: 1.86% | Efficacy [2]: 95% | Efficacy [3]: 111% | RBA (Estrogen receptor beta [4]): 0.99% | IC50 (Estrogen receptor beta [5]): 300 nM | Selectivity ratio (Homo sapiens): 0.5 | Efficacy (Estrogen receptor beta [6]): 16%

Structure (SMILES): Cc1ccc(N=C(c2ccc(O)cc2)c2ccc(O)cc2)cc1
Activity (HepG2): inactive | RBA [1]: 10% | RBA (Estrogen receptor beta [4]): 20.1% | IC50 (Estrogen receptor beta [5]): 45 nM | Selectivity ratio (Homo sapiens): 2 | Efficacy (Estrogen receptor beta [6]): 7%

Structure (SMILES): Cc1cccc(C)c1N=C(c1ccc(O)cc1)c1ccc(O)cc1
RBA [1]: 1.56% | RBA (Estrogen receptor beta [4]): 2.91% | Selectivity ratio (Homo sapiens): 1.9

Structure (SMILES): Oc1ccc(/C(=N\c2ccc(Br)cc2)c2ccc(O)cc2O)cc1
Activity (HepG2): inactive | EC50 (Estrogen receptor beta [7]): 12500 nM | EC50 (Estrogen receptor): 9 nM | RBA [1]: 64.6% | Efficacy [2]: 113% | Efficacy [3]: 111% | RBA (Estrogen receptor beta [4]): 70.3% | IC50 (Estrogen receptor beta [5]): 100 nM | Selectivity ratio (Homo sapiens): 1.1 | Efficacy (Estrogen receptor beta [6]): 24%

Structure (SMILES): COc1ccc(N=C(c2ccc(O)cc2)c2ccc(O)cc2)cc1
RBA [1]: 4.41% | RBA (Estrogen receptor beta [4]): 3.98% | Selectivity ratio (Homo sapiens): 0.9

Structure (SMILES): Oc1ccc(C(=Nc2ccccc2Cl)c2ccc(O)cc2)cc1
Activity (HepG2): inactive | EC50 (Estrogen receptor): 1 nM | RBA [1]: 62.8% | Efficacy [2]: 104% | Efficacy [3]: 83% | RBA (Estrogen receptor beta [4]): 97% | IC50 (Estrogen receptor beta [5]): 19 nM | Selectivity ratio (Homo sapiens): 1.5 | Efficacy (Estrogen receptor beta [6]): 37%

More lines, in order of falling IC50 (Estrogen receptor beta [5]), values ahead:

EC50 (Estrogen receptor): 10 nM | RBA [1]: 41.8% | Efficacy [2]: 102% | Efficacy [3]: 109% | RBA (Estrogen receptor beta [4]): 114% | IC50 (Estrogen receptor beta [5]): 16 nM | Selectivity ratio (Homo sapiens): 2.5 | Efficacy (Estrogen receptor beta [6]): 10%
Structure (SMILES): Oc1ccc(C(=Nc2cccc(Cl)c2)c2ccc(O)cc2)cc1
Activity (HepG2): inactive

EC50 (Estrogen receptor): 3 nM | RBA [1]: 14.1% | Efficacy [2]: 110% | Efficacy [3]: 126% | RBA (Estrogen receptor beta [4]): 31.5% | IC50 (Estrogen receptor beta [5]): 13 nM | Selectivity ratio (Homo sapiens): 2.2 | Efficacy (Estrogen receptor beta [6]): 34%
Structure (SMILES): Oc1ccc(C(=Nc2ccccc2)c2ccc(O)cc2)cc1

EC50 (Estrogen receptor beta [7]): 628 nM | EC50 (Estrogen receptor): 7 nM | RBA [1]: 14.6% | Efficacy [2]: 102% | Efficacy [3]: 134% | RBA (Estrogen receptor beta [4]): 18.5% | IC50 (Estrogen receptor beta [5]): 6 nM | Selectivity ratio (Homo sapiens): 1.3 | Efficacy (Estrogen receptor beta [6]): 25%
Structure (SMILES): Oc1ccc(/C(=N\c2ccccc2)c2ccc(O)cc2O)cc1

EC50 (Estrogen receptor): 1 nM | RBA [1]: 41.5% | Efficacy [2]: 105% | Efficacy [3]: 128% | RBA (Estrogen receptor beta [4]): 94.1% | IC50 (Estrogen receptor beta [5]): 6 nM | Selectivity ratio (Homo sapiens): 2.3 | Efficacy (Estrogen receptor beta [6]): 11%
Structure (SMILES): Oc1ccc(C(=Nc2ccc(Br)cc2)c2ccc(O)cc2)cc1
Activity (HepG2): inactive

EC50 (Estrogen receptor): 7 nM | RBA [1]: 40.6% | Efficacy [2]: 103% | Efficacy [3]: 149% | RBA (Estrogen receptor beta [4]): 116% | IC50 (Estrogen receptor beta [5]): 6 nM | Selectivity ratio (Homo sapiens): 2.8 | Efficacy (Estrogen receptor beta [6]): 8%
Structure (SMILES): Cc1ccccc1N=C(c1ccc(O)cc1)c1ccc(O)cc1
Activity (HepG2): inactive
